# Results published in ChEMBL document CHEMBL1136924 (J Med Chem, 2009).
# Active and inactive are the calls of the source. The calls are words filed in the database; no cut-off is given here.
# Legend:
# [1] = molecular target: T1, Adrenergic receptor alpha-1 (Rattus norvegicus, UniProt P15823+P23944+P43140); test: Displacement of [3H]prazosin from adrenergic alpha1 receptor in rat cortex
# T1 sequence (P15823 whole entry): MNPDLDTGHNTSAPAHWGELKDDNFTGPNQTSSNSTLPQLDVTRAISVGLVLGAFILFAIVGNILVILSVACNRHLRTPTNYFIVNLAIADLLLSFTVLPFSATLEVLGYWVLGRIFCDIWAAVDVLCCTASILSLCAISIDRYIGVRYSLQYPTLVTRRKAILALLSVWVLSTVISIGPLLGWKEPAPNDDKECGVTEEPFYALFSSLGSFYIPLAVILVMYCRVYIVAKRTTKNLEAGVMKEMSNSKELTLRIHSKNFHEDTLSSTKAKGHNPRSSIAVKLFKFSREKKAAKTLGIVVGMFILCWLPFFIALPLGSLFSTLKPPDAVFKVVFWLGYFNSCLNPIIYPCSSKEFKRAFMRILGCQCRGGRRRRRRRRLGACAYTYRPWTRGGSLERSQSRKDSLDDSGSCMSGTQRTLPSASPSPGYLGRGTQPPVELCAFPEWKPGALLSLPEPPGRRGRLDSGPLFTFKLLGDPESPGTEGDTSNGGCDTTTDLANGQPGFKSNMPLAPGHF
# T1 sequence (P23944 whole entry): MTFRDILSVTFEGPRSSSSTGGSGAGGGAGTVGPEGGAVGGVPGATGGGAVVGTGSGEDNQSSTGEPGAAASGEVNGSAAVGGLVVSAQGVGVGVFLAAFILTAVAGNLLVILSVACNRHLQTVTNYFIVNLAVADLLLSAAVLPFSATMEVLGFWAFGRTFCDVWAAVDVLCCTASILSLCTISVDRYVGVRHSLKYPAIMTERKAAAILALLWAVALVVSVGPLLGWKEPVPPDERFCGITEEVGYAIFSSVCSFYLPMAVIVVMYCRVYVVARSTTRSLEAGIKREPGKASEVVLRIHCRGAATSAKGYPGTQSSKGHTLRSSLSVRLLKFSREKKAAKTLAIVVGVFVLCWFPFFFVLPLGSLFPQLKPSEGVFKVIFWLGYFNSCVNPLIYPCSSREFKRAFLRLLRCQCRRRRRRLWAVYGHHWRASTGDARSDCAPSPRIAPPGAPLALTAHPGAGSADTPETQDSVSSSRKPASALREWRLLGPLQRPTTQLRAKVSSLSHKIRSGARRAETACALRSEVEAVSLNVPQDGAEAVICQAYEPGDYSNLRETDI
# T1 sequence (P43140 whole entry): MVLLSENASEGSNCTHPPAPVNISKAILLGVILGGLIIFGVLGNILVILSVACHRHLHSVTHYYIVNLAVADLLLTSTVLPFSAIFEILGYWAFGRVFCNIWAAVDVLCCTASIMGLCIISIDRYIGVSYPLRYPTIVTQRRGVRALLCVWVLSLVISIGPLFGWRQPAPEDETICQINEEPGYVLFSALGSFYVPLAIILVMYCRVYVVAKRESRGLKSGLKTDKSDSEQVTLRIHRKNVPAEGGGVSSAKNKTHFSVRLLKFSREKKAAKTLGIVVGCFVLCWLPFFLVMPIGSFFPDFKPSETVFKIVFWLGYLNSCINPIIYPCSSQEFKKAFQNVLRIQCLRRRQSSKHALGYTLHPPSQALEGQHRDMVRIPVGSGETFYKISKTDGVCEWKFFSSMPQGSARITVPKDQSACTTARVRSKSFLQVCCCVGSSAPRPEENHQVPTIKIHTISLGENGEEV
# [2] = Apparent volume of distribution with respect to the bioavailability in CD1 albino mouse plasma at 20 mg/kg, ip; format: ADME, organism-based; conditions: read-out: Vc/F
# Method in brief: (§1)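 Male CD1 mice (25-30 g) given ip 5 or 20 mg/kg, killed at set times; trunk blood plasma and brain collected. Solid-phase C18 extraction with internal standard, HPLC-UV at 240 nm. Quantification limits about 0.25 nmol/mL plasma, 0.5 nmol/g brain. Three mice per point. Half-life 0.693/β; clearance dose·F/AUC.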
# Rattus norvegicus [3] = test: Activity at 5HT3 receptor in urethane-anesthetized Sprague-Dawley rat assessed as effect on heart rate at 100 ug/kg, iv measured after 5 to 30 mins post-treatment by von Bezold-Jarisch reflex test relative to 40 ug/kg, iv 1-phenylbiguanide; format: functional, organism-based
# [4] = molecular target: T2, 5-hydroxytryptamine receptor 3A (Cavia porcellus) (UniProt O70212); test: Intrinsic activity at 5HT3 receptor in spontaneously beating guinea pig right atrium assessed as positive chronotropic potency relative to serotonin; conditions: Cardiac atrium
# T2 sequence (whole entry): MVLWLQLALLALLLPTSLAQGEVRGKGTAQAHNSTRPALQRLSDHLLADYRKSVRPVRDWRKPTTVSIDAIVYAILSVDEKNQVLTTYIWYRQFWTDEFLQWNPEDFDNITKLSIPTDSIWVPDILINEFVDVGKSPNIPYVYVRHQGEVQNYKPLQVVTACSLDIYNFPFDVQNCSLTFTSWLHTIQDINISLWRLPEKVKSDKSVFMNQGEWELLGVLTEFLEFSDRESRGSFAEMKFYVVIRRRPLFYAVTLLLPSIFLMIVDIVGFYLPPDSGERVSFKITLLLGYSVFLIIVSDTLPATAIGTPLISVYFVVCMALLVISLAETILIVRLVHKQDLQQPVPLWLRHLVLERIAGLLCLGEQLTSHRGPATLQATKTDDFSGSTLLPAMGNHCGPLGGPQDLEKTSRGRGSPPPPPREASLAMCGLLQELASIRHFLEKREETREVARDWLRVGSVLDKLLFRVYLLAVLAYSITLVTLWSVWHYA
# Method in brief: (§2)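 Guinea pig left and right atria were hung in a 15 mL bath of PSS (pH 7.4, 95% O2-5% CO2, 35 °C) with ketanserin 1 µM. The right atrium beat spontaneously; the left was paced at 1 Hz. Cumulative doses (0.1-100 µM; DMSO ≤0.3%) were added after 45-60 min stabilization. Rate or isometric force was recorded. EC50 came from Probit analysis, n≥4. Intrinsic activity was taken relative to 5-HT.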
# [5] = Clearance in CD1 albino mouse plasma at 20 mg/kg, ip; format: ADME, organism-based; parameters: dose 20 mg/kg, route intraperitoneal; method in brief: as §1
# [6] = Plasma concentration in CD1 albino mouse at 5 mg/kg, ip after 15 mins; format: ADME, organism-based; parameters: dose 5 mg/kg, route intraperitoneal; method in brief: as §1
# Rattus norvegicus [7] = test: Antagonist activity at 5HT3 receptor in urethane-anesthetized Sprague-Dawley rat assessed as reduction in 1-phenylbiguanide-induced bradycardia at 100 ug/kg, iv administered 5 mins before 1-phenylbiguanide challenge measured after 5 to 30 mins post-treatment by von Bezold-Jarisch reflex test; format: functional, organism-based
# [8] = Elimination half life in CD1 albino mouse plasma at 20 mg/kg, ip; format: ADME, organism-based; parameters: dose 20 mg/kg, route intraperitoneal; conditions: read-out: beta t1/2; method in brief: as §1
# Rattus norvegicus [9] = test: Antagonist activity at 5HT3 receptor in urethane-anesthetized Sprague-Dawley rat assessed as half-blockade of 1-phenylbiguanide-induced bradycardia at 30 ug/kg, iv administered 5 mins before 1-phenylbiguanide challenge measured after 5 to 30 mins post-treatment by von Bezold-Jarisch reflex test; format: functional, organism-based
# [10] = molecular target: T2, 5-hydroxytryptamine receptor 3A (Cavia porcellus); test: Agonist activity at 5HT3 receptor in spontaneously beating guinea pig right atrium assessed as positive chronotropic potency at 100 uM; format: functional, tissue-based; conditions: Cardiac atrium; method in brief: as §2
Structure (SMILES),Ki [1] [µM],Vd/F [2] [L/kg],Activity (Rattus norvegicus [3]),Intrinsic activity [4],CL/F [5] [mL/min/kg],concentration at 0.25 h [6] [nM],Activity (Rattus norvegicus [7]),half-life [8] [min],Activity (Rattus norvegicus [9]),pD2 [10]
N[C@@H](CN1CCN(c2nc3cc(F)ccc3n3cccc23)CC1)C(=O)O,> 10,6,inactive,0.81,90,2000,Active,53,–,–
N/C(CN1CCN(c2nc3cc(F)ccc3n3cccc23)CC1)=N\O,> 10,–,–,–,–,–,–,–,Active,inactive
